Source: ChEMBL document CHEMBL2176963, “Design, synthesis, and biological evaluation of 3-(1H-1,2,3-triazol-1-yl)benzamide derivatives as Potent Pan Bcr-Abl inhibitors including the threonine(315)→isoleucine(315) mutant” (J Med Chem, 2012)
Active and inactive are the calls of the source. The rule behind the calls is not given here.

Key:
[1] = Antiproliferative activity against mouse BA/F3 cells expressing Bcr-Abl Q252H mutant after 72 hrs by CCK-8 assay; conditions: BaF3, 72 h
[2] = Antiproliferative activity against mouse BA/F3 cells expressing Bcr-Abl E255V mutant after 72 hrs by CCK-8 assay; conditions: BaF3, 72 h
cells = conditions: Mus musculus, BaF3, 72 h
[3] = Antiproliferative activity against mouse BA/F3 cells expressing Bcr-Abl M244V mutant after 72 hrs by CCK-8 assay; conditions: BaF3, 72 h
[4] = Antiproliferative activity against mouse BA/F3 cells expressing Bcr-Abl H396P mutant after 72 hrs by CCK-8 assay; conditions: BaF3, 72 h
[5] = Antiproliferative activity against mouse BA/F3 cells expressing Bcr-Abl E355G mutant after 72 hrs by CCK-8 assay; conditions: BaF3, 72 h
[6] = Antiproliferative activity against mouse BA/F3 cells expressing wild type Bcr-Abl after 72 hrs by CCK-8 assay; conditions: BaF3, 72 h
[7] = Antiproliferative activity against mouse BA/F3 cells expressing Bcr-Abl E255K mutant after 72 hrs by CCK-8 assay; conditions: BaF3, 72 h
[8] = Antiproliferative activity against mouse BA/F3 cells after 72 hrs by CCK-8 assay; conditions: BaF3, 72 h
[9] = Antiproliferative activity against mouse BA/F3 cells expressing Bcr-Abl M351T mutant after 72 hrs by CCK-8 assay; conditions: BaF3, 72 h
[10] = Antiproliferative activity against mouse BA/F3 cells expressing Bcr-Abl F486S mutant after 72 hrs by CCK-8 assay; conditions: BaF3, 72 h
[11] = Antiproliferative activity against mouse BA/F3 cells expressing Bcr-Abl Y253H mutant after 72 hrs by CCK-8 assay; conditions: BaF3, 72 h
[12] = Antiproliferative activity against mouse BA/F3 cells expressing Bcr-Abl F359V mutant after 72 hrs by CCK-8 assay; conditions: BaF3, 72 h
[13] = Antiproliferative activity against mouse BA/F3 cells expressing Bcr-Abl H396R mutant after 72 hrs by CCK-8 assay; conditions: BaF3, 72 h
[14] = Antiproliferative activity against mouse BA/F3 cells expressing Bcr-Abl G250E mutant after 72 hrs by CCK-8 assay; conditions: BaF3, 72 h
[15] = Antiproliferative activity against mouse BA/F3 cells expressing Bcr-Abl Y253F mutant after 72 hrs by CCK-8 assay; conditions: BaF3, 72 h
[16] = Cell cycle arrest in mouse BA/F3 cells expressing Bcr-Abl T315I mutant assessed as accumulation at G0/G1 phase using propidium iodide staining by FACS analysis; type: functional, cell-based; conditions: BaF3
K562 [17] = experiment: Effect on CrkL protein level in human K562 cells expressing wild type Bcr-Abl by Western blot analysis; type: functional, cell-based
Summary of the method: (§1)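 K562 or Ba/F3 Bcr-Abl T315I cells were treated with graded concentrations, lysed in 1× SDS sample buffer, sonicated and boiled. Lysates were run on 8−12% SDS-PAGE and transferred to PVDF. Membranes were blocked in TBS with 0.1% Tween-20 and 5% nonfat milk, then probed with primary antibody and HRP-conjugated secondary. Blots shown represent three independent experiments.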

[18] = system: Tyrosine-protein kinase ABL1 (Mus musculus), P00520 [T315I]; experiment: Inhibition of Bcr-Abl T315I mutant phosphorylation in mouse BA/F3 cells by Western blot analysis; type: cell-based; conditions: BaF3; summary of the method: as §1
Chain of Tyrosine-protein kinase ABL1 (Mus musculus), P00520 [T315I] (P00520 whole entry T315I): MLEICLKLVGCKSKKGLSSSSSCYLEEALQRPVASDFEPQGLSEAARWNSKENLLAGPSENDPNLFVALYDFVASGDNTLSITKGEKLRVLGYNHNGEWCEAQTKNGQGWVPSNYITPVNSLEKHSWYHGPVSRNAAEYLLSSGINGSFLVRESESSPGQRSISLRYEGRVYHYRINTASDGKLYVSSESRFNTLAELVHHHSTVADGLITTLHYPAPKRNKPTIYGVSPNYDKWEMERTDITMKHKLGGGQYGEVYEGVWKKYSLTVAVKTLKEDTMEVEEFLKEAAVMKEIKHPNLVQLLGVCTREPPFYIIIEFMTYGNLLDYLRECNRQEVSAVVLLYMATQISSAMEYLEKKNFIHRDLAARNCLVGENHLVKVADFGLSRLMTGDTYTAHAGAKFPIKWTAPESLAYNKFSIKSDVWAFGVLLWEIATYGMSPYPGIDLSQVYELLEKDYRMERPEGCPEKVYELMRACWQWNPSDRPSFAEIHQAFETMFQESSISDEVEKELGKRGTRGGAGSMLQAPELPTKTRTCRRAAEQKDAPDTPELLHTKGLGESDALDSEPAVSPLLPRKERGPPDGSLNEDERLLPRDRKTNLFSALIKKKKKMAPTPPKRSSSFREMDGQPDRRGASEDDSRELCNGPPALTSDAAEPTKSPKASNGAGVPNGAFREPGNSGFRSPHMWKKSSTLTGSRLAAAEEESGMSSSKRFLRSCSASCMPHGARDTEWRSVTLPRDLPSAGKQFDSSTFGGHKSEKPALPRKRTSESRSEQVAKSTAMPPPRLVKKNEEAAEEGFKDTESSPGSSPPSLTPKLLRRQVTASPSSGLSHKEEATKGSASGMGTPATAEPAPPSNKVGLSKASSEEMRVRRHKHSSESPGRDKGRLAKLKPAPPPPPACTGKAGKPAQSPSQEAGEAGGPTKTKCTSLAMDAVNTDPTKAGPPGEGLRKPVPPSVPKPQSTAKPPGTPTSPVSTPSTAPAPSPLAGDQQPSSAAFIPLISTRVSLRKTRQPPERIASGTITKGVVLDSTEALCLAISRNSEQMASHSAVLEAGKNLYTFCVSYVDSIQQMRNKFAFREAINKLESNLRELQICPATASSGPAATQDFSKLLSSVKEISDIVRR

K562 [19] = experiment: Antiproliferative activity against human K562 cells expressing wild type Bcr-Abl after 72 hrs by CCK-8 assay; conditions: K562, 72 h
BaF3 [20] = experiment: Effect on CrkL protein level in mouse BA/F3 cells expressing Bcr-Abl T315I mutant by Western blot analysis; type: functional, cell-based; summary of the method: as §1
[21] = system: Tyrosine-protein kinase ABL1 (Mus musculus), P00520 [T315I]; experiment: Inhibition of Bcr-Abl T315I mutant-mediated CrkL phosphorylation in mouse BA/F3 cells by Western blot analysis; type: cell-based; conditions: BaF3; summary of the method: as §1
BaF3 [22] = experiment: Effect on STAT5 protein level in mouse BA/F3 cells expressing Bcr-Abl T315I mutant by Western blot analysis; type: functional, cell-based; summary of the method: as §1
[23] = Antiproliferative activity against human KU812 cells expressing wild type Bcr-Abl after 72 hrs by CCK-8 assay; conditions: KU812, 72 h
K562 [24] = experiment: Effect on STAT5 protein level in human K562 cells expressing wild type Bcr-Abl by Western blot analysis; type: functional, cell-based; summary of the method: as §1
[25] = system: Tyrosine-protein kinase ABL1 (Mus musculus), P00520 [T315I]; experiment: Inhibition of Bcr-Abl T315I mutant-mediated STAT5 phosphorylation in mouse BA/F3 cells by Western blot analysis; type: cell-based; conditions: BaF3; summary of the method: as §1
BaF3 [26] = experiment: Effect on Bcr-Abl T315I mutant protein level in mouse BA/F3 cells by Western blot analysis; type: functional, cell-based; summary of the method: as §1
K562 [27] = experiment: Antiproliferative activity against imatinib-resistant human K562 cells expressing Bcr-Abl Q252H mutant after 72 hrs by CCK-8 assay; conditions: K562, 72 h
K562 [28] = experiment: Effect on wild type Bcr-Abl protein level in human K562 cells by Western blot analysis; type: functional, cell-based; summary of the method: as §1
BaF3 [29] = experiment: Induction of apoptosis in mouse BA/F3 cells expressing Bcr-Abl T315I mutant using annexin-V-FITC and 7-AAD staining by flow cytometer; type: functional, cell-based
K562 [30] = experiment: Induction of apoptosis in human K562 cells expressing wild type Bcr-Abl using annexin-V-FITC and 7-AAD staining by flow cytometer; type: functional, cell-based
K562 [31] = experiment: Cell cycle arrest in human K562 cells expressing wild type Bcr-Abl assessed as accumulation at G0/G1 phase using propidium iodide staining by FACS analysis; type: functional, cell-based

In the case of `Cc1ccc(NC(=O)c2ccc(CN3CCN(C)CC3)cc2)cc1Nc1nccc(-c2cccnc2)n1` [IMATINIB], the IC50 [1] is reported as 3760 nM, the IC50 [2] is reported as 8620 nM and the IC50 (cells) is reported as 3000 nM. It also gave an IC50 [3] of 129 nM, an IC50 [4] of 110 nM and an IC50 [5] of 362 nM. For the same molecule, the IC50 [6] was 1830 nM, the IC50 [7] was 2950 nM and the IC50 [8] was 18500 nM. For the same molecule, the IC50 [9] was 424 nM, the IC50 [10] was 2550 nM and the IC50 [11] was 17100 nM. For the same molecule, the IC50 [12] was 960 nM, the IC50 [13] was 2380 nM and the IC50 [14] was 1860 nM. The IC50 [15] was 1440 nM.
`Cc1nc(Nc2ncc(C(=O)Nc3c(C)cccc3Cl)s2)cc(N2CCN(CCO)CC2)n1` [DASATINIB] gave an IC50 [1] of 6.55 nM, an IC50 [2] of 1.91 nM and an IC50 (cells) of 1710 nM. For the same molecule, the IC50 [3] was 0.12 nM, the IC50 [4] was 0.31 nM and the IC50 [5] was 0.58 nM. The IC50 [6] was 4.5 nM, the IC50 [7] was 5.72 nM and the IC50 [8] was 6590 nM. The IC50 [9] was 0.83 nM, the IC50 [10] was 1.71 nM and the IC50 [11] was 1.29 nM. It also gave an IC50 [12] of 1.94 nM, an IC50 [13] of 1.72 nM and an IC50 [14] of 0.51 nM. The IC50 [15] was 0.58 nM.
With `Cc1ccc(C(=O)Nc2ccc(CN3CCN(C)CC3)c(C(F)(F)F)c2)cc1-n1cc(-c2cnc3[nH]ncc3c2)nn1` the Activity [16] was “Active”, the IC50 [1] was 5.49 nM and the IC50 [2] was 2.96 nM. For the same molecule, the Activity (K562 [17]) was “inactive”, the IC50 (cells) was 13.9 nM and the IC50 [3] was 0.12 nM. For the same molecule, the inhibition [18] was “Dose-dependent effect”, the IC50 (K562 [19]) was 0.4 nM and the Activity (BaF3 [20]) was “inactive”. For the same molecule, the inhibition [21] was “Active”, the IC50 [4] was 0.28 nM and the Activity (BaF3 [22]) was “inactive”. It also gave an IC50 [23] of 0.11 nM, an IC50 [5] of 0.37 nM and an IC50 [6] of 2.44 nM. For the same molecule, the Activity (K562 [24]) was “inactive”, the IC50 [7] was 3.1 nM and the inhibition [25] was “Active”. For the same molecule, the Activity (BaF3 [26]) was “inactive”, the IC50 [8] was 416 nM and the IC50 (K562 [27]) was 5.46 nM. The IC50 [9] was 0.4 nM, the IC50 [10] was 1.43 nM and the IC50 [11] was 1.61 nM. The Activity (K562 [28]) was “inactive”, the IC50 [12] was 1.44 nM and the IC50 [13] was 3.73 nM. For the same molecule, the Activity (BaF3 [29]) was “Active”, the Activity (K562 [30]) was “Active” and the IC50 [14] was 1.67 nM. The IC50 [15] was 0.35 nM and the Activity (K562 [31]) was “Active”.
With `CN1CCN(Cc2ccc(NC(=O)c3ccc(Cl)c(-n4cc(-c5cnc6[nH]ncc6c5)nn4)c3)cc2C(F)(F)F)CC1` the Activity [16] was “Active”, the IC50 [1] was 7.55 nM and the IC50 [2] was 3.41 nM. For the same molecule, the Activity (K562 [17]) was “inactive”, the IC50 (cells) was 11.9 nM and the IC50 [3] was 0.61 nM. For the same molecule, the inhibition [18] was “Dose-dependent effect”, the IC50 (K562 [19]) was 0.43 nM and the Activity (BaF3 [20]) was “inactive”. For the same molecule, the inhibition [21] was “Active”, the IC50 [4] was 0.3 nM and the Activity (BaF3 [22]) was “inactive”. For the same molecule, the IC50 [23] was 0.08 nM, the IC50 [5] was 0.3 nM and the IC50 [6] was 2.49 nM. For the same molecule, the Activity (K562 [24]) was “inactive”, the IC50 [7] was 2.75 nM and the inhibition [25] was “Active”. For the same molecule, the Activity (BaF3 [26]) was “inactive”, the IC50 [8] was 372 nM and the IC50 (K562 [27]) was 3.91 nM. The IC50 [9] was 0.45 nM, the IC50 [10] was 4.17 nM and the IC50 [11] was 2.97 nM. The Activity (K562 [28]) was “inactive”, the IC50 [12] was 2.31 nM and the IC50 [13] was 5.4 nM. The Activity (BaF3 [29]) was “Active”, the Activity (K562 [30]) was “Active” and the IC50 [14] was 1.97 nM. For the same molecule, the IC50 [15] was 0.52 nM and the Activity (K562 [31]) was “Active”.
`Cc1cn(-c2cc(NC(=O)c3ccc(C)c(Nc4nccc(-c5cccnc5)n4)c3)cc(C(F)(F)F)c2)cn1` [NILOTINIB] showed an IC50 [1] of 150 nM, an IC50 [2] of 473 nM and an IC50 (cells) of 775 nM. The IC50 [3] was 1.54 nM, the IC50 [4] was 6.34 nM and the IC50 [5] was 8.38 nM. It also gave an IC50 [6] of 65.2 nM, an IC50 [7] of 292 nM and an IC50 [8] of 40800 nM. It also gave an IC50 [9] of 10.3 nM, an IC50 [10] of 21 nM and an IC50 [11] of 314 nM. For the same molecule, the IC50 [12] was 159 nM, the IC50 [13] was 87.2 nM and the IC50 [14] was 38.6 nM. For the same molecule, the IC50 [15] was 60.7 nM.
